Apaf-1 inh: inhibitors of human Apaf-1 apoptosome | O14727 | reconstituted apoptosome caspase-3 activity, DEVD-Rh110 fluorescence | inhibition, % at 20 µM | actives 0.71% (n = 330,000) | AID 489030; active = inhibition of at least 40% at 20 µM;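 also: plate controls were DMSO wells for no effect and DEVD-CHO caspase inhibitor wells for full effect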
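Material: reconstituted apoptosome with Apaf-1, cytochrome c, caspase-9, procaspase-3, dATP / Buffer or medium: pH 7.5 Hepes buffer with CHAPS, BSA, DTT / Also added: cytochrome c with DEVD-Rh110 / Schedule: compound with Apaf-1, dATP, procaspase-3 30 min, then 50 min reaction, room temperature / Technique: rhodamine 110 fluorescence at Ex 480/Em 540 nm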
UBC13 polyUb: blocks human UBC13 polyubiquitin chain formation; P61088; TR-FRET; inhibition, % at 20 µM; actives 0.47% (n = 330,000); AID 485273; in the data active = inhibition above about 45%, passing the limit was not always enough
MEKK2 mut-MEK5: signal of MEK5 binding to mutant human MEKK2 PB1 domain | actives 0.35% (n = 290,000) | bead flow cytometry, Alexa488-MEK5 binding to MEKK2 mutant | percent response, % at 10 µM; in the data active = percent response above about 24%, passing the limit was not always enough
DSG3 Ab inh: inhibitors of pemphigus antibody binding to human desmoglein-3; DSG3-coupled beads, scFv-anti-DSG3-GFP binding, flow cytometry; active compounds read low; binding (percent of control), % at 10 µM; actives 0.48% (n = 310,000);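 active = binding more than 3 SD below its plate's average and above zero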;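 also: hits lower antibody fragment binding to DSG3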
MEKK3 PB1 HTS: modulators (inhibitors or enhancers) of MEK5 binding to human MEKK3 PB1 domain. actives 1.4% (n = 290,000). Q99759. bead-based flow cytometry, Alexa488-MEK5 binding to MEKK3; actives lie on both sides; 0 = blocked by unlabeled MEK5, 100 = vehicle. binding response (% of control), % at 10 µM;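 active = binding response more than 3 SD above or below the average of its plate-row segment, actives on both sides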;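 also: Alexa488 bead fluorescence after subtracting the streptavidin-only scavenger bead signal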
Target sequence (Q99759 whole entry, looked up, the tested form may be a part): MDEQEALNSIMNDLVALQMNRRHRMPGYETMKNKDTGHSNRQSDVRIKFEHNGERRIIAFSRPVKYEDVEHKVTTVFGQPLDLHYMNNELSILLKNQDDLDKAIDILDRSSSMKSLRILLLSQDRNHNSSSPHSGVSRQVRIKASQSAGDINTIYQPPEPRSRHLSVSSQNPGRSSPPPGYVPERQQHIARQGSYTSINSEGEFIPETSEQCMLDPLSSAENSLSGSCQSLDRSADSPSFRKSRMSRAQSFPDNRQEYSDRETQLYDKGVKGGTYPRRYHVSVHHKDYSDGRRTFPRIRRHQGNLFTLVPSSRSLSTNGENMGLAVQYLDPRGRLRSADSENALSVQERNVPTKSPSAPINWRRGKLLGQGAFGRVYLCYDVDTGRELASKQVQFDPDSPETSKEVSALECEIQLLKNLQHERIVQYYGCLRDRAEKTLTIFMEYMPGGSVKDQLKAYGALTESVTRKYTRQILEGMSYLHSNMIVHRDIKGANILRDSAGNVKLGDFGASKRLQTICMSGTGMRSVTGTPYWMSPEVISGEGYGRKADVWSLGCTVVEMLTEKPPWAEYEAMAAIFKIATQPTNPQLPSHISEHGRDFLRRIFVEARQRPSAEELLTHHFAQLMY
MEKK2wt PB1 HTS: raises or lowers MEK5 binding to wildtype human MEKK2 PB1 domain | binding response (% of control), % at 10 µM | bead flow cytometry, Alexa488-MEK5 binding to MEKK2 WT; actives lie on both sides | AID 1531 | Q9Y2U5 | actives 1.1% (n = 290,000); in the data active = binding response below about 67% or above about 130%
An asterisk follows results filed as active; / = not tested or not shown; [ ] = another dose, or the depositor's remark. Shown are actives, neighbours in structure and some others; about 3.2% of the full set was active somewhere.

SMILES	Apaf-1 inh	UBC13 polyUb	MEKK2 mut-MEK5	DSG3 Ab inh	MEKK3 PB1 HTS	MEKK2wt PB1 HTS
Nc1ccn(CC(=O)NCCc2ccccn2)c(=O)n1	6.4	-6.8	/	98.4	/	/
O=C(Nc1ccc2c(c1)OCO2)[C@@H]1[C@@H]2C(=O)N(C3CCCCC3)C(=O)[C@@H]2C2c3ccccc3C=CN21 (stereo partly drawn)	42.5*	-4.7	7.0	/	100.0	100.0
CCN1CCN(c2cc(C)c3cc(NC(=S)N4CCN(c5ccccc5)CC4)ccc3n2)CC1	7.6	18.4	8.0	98.8	101.0	121.0
CCOc1c(Cl)cc(/C=C/C(=O)N(CC)CC(=O)NCc2cccs2)cc1OC	13.8	-4.7	/	99.5	/	/
CCC(=O)Nc1ccc(C(=O)N/N=C/c2c(C)[nH]c3ccccc23)cc1	5.6	-1.9	45.0	134.3	92.0	35.0*
Cc1ccc(C(=O)NCC(=O)OCCCOC(=O)CNC(=O)c2ccc(C)cc2)cc1	-0.6	-10.1	/	108.5	/	/
CN(C(=O)c1ccc(Oc2ccc([N+](=O)[O-])cc2)cc1)C1CCCCC1	10.9	5.8	2.0	91.9*	98.0	97.0
Cc1ccc(NC(=S)NNC(=S)Nc2cccc(C(F)(F)F)c2)cc1	7.2	-19.1	4.0	99.0	107.0	117.0
C[C@@H]1CN([C@H](C)CO)C(=O)c2c(c3ccccc3n2C)-c2ccccc2CO[C@H]1CN(C)C(=O)NC1CCCCC1	/	/	/	95.6	/	/
Cc1ccc(NC(=O)CSc2ccc(C(N)=O)cc2[N+](=O)[O-])cc1C	-2.2	-8.1	-1.0	69.2*	101.0	99.0
COc1ccc(CC2=CC(=O)c3ccccc3C2=O)cc1	49.6*	-26.9	6.0	105.4	104.0	108.0
C[C@H](CO)N1C[C@H](C)[C@H](CN(C)Cc2ccccc2)Oc2ncc(Br)cc2C1=O	/	/	/	103.8	/	/
O=C(Nc1ccc(NC(=O)N2CCN(c3ccccc3O)CC2)cc1)N1CCN(c2ccccc2O)CC1	-2.0	0.2	1.0	53.9*	100.0	100.0
Cc1cccc(N=C2CCCC2C(=O)Nc2cccc(C)c2C)c1C (stereo not drawn)	/	/	/	108.3	/	/
CCCCC(=Nc1ccc(N)cc1)C1=C(O)C(C(=O)OC)C(C)(C)CC1=O (stereo not drawn)	61.6*	-28.6	-9.0	101.5	94.0	90.0
CCn1c(C)nc2cc(C(=O)NNC(=O)CCC3CCCCC3)ccc21	-8.5	4.1	2.0	62.6*	105.0	104.0
COc1ccc(S(=O)(=O)N2CCN(CC(=O)Nc3ccccc3OC)CC2)cc1	2.0	-6.8	-13.0	75.0*	93.0	84.0
Cc1n[nH]c(=S)n(NC(=O)CC(=O)Nn2c(=S)[nH]nc(C)c2=O)c1=O	-6.9	4.9	-1.0	101.3	101.0	98.0
O=C(c1cc2cc3ccc(Cl)cc3nc2o1)N1CCN(Cc2ccc3c(c2)OCO3)CC1	/	/	/	59.3*	/	/
COc1ccc(-n2cnc3c(N)nc(N)nc32)cc1	/	/	/	90.9	/	/
O=C(Nc1ccnn1C1CCN(Cc2c[nH]c3ccccc23)CC1)c1ccccc1	4.2	6.5	21.0	105.0	105.0	135.0*
COc1ccc(N2CC(C(=O)Nc3ccc(S(=O)(=O)Nc4nccs4)cc3)CC2=O)c(OC)c1 (stereo not drawn)	-7.6	-11.6	/	/	/	/
COc1ccc(N=Cc2ccccc2O)cc1	/	/	/	93.5	/	/
CCCCCC(=O)Nc1nc(C)c(-c2csc(Nc3cc(Cl)ccc3OC)n2)s1	-1.4	-13.9	5.0	78.6*	105.0	112.0
Nc1c(C(=O)NCc2ccco2)c2nc3ccccc3nc2n1CCc1ccc(F)cc1	77.6*	-17.2	-1.0	/	106.0	106.0
O=C(Nc1ccc(Cl)c(Cl)c1)C1CCCCC1	2.5	13.4	/	100.9	/	/
C#CCOCCOCCOCCNc1nc(N2CCN(C(=O)[C@H](Cc3cc4ccccc4[nH]3)n3cc([C@@H](N)Cc4ccc(O)cc4)nn3)CC2)nc(N2CCN(C(=O)[C@H](Cc3cc4ccccc4[nH]3)n3cc([C@@H](N)CC(C)C)nn3)CC2)n1	/	/	54.0*	114.7	98.0	201.0*
CCN(CC)c1cccc(OCC(=O)N(C)CCC#N)c1	19.3	-10.1	73.0*	86.7	89.0	/

Assay outcomes: PubChem BioAssay, several laboratories
